Test results as given in PMC7056463 (British Journal of Pharmacology, 2020).
Each block holds one compound with its values, some of them ahead of it. Positions of bridges follow the written chain, without caps; N, C: chain ends. Residues, ends and D or L forms follow the SMILES beside them. No end group written: not given here.

Key:
C57B/L6J mice = assay: Plasma cGMP after bolus injection in normotensive mice; format: in vivo, mouse; conditions: plasma taken after 4 min haemodynamic measurement, cGMP ELISA
How it was run: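 Male 16‐week C57B/L6J mice (randomised, blinded) were anaesthetised with isoflurane, ventilated and kept at about 37°C, with a carotid pressure catheter and jugular cannula. After a 10‐min baseline, an i.v. bolus of 1.67 nmol peptide g‐1 or saline was given and haemodynamics followed for 4 min. EDTA blood was then taken by LV puncture. Plasma cGMP was ELISA‐measured after 95% ethanol extraction; n = 7 per peptide, 5 saline.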

[1] = test system: spontaneously hypertensive rats; assay: Cardiac ANP and BNP mRNA by real time PCR in spontaneously hypertensive rats; format: in vivo, rat; conditions: SHR; 3 days administration; RT‐PCR, relative to saline treated rats; n = 6
How it was run: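 After 3 days of subcutaneous osmotic minipump infusion (300 ng kg‐1 min‐1; saline controls) in male 12‐week SHR, cardiac RNA was isolated. 1 μg RNA was reverse‐transcribed and SYBR Green qPCR run with rat ANP and BNP primers. Melting curves checked product purity. Values are relative to saline‐treated rats; n = 6 per group.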

[2] = test system: GC‐A and GC‐B double‐transfected HEK cells; assay: Dose–response of cGMP in GC‐A and GC‐B double‐transfected HEK cells; format: cell-based, mouse; conditions: compared to BNP1‐32
How it was run: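 HEK293 cells were transfected with both murine GC‐A and GC‐B plasmids and used 24 h later. Cells were stimulated for 5 min with peptide at graded concentrations in Tris vehicle, washed in cold HBSS and lysed. cGMP was quantified by ELISA (405/570 nm). EC50 came from a sigmoidal dose–response fit, and curves were compared by two‐way ANOVA.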

murine GC‐A = molecular target: T1, murine GC‐A (Mus musculus, UniProt P18293); assay: cGMP formation in GC‐A‐transfected HEK293 cells; format: cell-based; conditions: 1 μM peptide, 5 min; cGMP ELISA; n = 3 in triplicates
T1 sequence (P18293 29-1057): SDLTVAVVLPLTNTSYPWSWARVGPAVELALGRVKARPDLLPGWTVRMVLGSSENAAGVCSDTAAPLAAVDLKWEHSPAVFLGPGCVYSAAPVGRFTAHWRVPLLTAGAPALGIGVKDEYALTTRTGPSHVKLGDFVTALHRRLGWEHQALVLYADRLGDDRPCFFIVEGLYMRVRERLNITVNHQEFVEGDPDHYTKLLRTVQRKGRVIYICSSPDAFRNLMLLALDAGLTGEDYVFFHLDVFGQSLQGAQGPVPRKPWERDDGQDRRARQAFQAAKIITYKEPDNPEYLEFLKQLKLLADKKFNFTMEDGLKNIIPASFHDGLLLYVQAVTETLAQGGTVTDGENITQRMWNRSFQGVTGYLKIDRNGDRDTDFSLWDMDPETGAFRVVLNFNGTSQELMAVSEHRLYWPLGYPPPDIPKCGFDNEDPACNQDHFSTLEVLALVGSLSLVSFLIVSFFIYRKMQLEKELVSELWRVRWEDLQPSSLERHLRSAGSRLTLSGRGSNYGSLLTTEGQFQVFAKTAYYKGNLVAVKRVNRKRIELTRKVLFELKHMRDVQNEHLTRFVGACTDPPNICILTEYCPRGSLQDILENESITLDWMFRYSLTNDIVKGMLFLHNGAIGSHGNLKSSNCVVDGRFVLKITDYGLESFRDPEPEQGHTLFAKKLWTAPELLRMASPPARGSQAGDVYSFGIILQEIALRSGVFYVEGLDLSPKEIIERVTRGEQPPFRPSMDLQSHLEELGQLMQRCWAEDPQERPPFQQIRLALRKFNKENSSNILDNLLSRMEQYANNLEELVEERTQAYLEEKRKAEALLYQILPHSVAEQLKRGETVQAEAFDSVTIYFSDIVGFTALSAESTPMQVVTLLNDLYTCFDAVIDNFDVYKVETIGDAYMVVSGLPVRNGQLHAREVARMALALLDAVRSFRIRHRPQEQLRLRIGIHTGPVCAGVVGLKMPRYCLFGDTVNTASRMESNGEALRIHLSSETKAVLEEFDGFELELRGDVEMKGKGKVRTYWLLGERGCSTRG
How it was run: (§1)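 HEK293 cells in DMEM/10% FBS were transfected with murine GC‐A or GC‐B plasmid (PolyFect, DMEM/0.5% FBS); empty‐plasmid cells served as controls. After 24 h, cells were exposed to 1 μM peptide or Tris vehicle for 5 min, washed in cold HBSS and lysed. cGMP was measured by ELISA (405 nm, 570 nm correction) in pmol/mL; n = 3 in triplicates.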

[3] = test system: spontaneously hypertensive rats; format: in vivo, rat
murine GC‐B = molecular target: T2, murine GC‐B (Mus musculus, UniProt Q6VVW5); assay: cGMP formation in GC‐B‐transfected HEK293 cells; format: cell-based; conditions: 1 μM peptide, 5 min; cGMP ELISA; n = 3 in triplicates
T2 sequence (Q6VVW5 17-1047): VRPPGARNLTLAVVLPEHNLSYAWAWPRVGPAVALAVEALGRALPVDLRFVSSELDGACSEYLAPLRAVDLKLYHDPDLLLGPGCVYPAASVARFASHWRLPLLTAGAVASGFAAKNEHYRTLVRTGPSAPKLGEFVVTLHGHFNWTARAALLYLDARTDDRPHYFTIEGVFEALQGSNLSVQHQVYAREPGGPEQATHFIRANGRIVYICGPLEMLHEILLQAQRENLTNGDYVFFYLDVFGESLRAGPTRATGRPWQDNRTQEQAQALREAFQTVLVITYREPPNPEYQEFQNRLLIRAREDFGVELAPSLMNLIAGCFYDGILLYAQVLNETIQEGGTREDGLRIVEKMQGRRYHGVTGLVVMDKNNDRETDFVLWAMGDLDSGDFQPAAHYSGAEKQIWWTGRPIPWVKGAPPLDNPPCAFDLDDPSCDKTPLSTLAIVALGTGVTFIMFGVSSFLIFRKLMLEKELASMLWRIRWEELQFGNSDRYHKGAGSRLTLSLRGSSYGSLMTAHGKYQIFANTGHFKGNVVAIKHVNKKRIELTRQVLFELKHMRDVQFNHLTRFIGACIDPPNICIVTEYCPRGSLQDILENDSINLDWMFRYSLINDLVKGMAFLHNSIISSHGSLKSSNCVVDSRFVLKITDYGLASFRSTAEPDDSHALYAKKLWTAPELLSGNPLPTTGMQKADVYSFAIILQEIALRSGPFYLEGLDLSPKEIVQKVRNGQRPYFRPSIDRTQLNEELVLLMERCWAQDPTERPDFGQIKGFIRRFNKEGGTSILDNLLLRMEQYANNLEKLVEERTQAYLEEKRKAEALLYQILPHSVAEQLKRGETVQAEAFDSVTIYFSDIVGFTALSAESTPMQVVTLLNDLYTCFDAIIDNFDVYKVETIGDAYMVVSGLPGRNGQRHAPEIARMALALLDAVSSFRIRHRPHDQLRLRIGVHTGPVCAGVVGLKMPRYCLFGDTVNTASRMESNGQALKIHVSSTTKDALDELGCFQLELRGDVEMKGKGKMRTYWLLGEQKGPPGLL
How it was run: as §1

[4] = Degradation of hBNP by human lung homogenate; format: in vitro ADME; conditions: 10 μM peptide; human lung homogenate 90 μg protein 150 μL buffer; Tris 50 mM pH 7.5 with 0.1% BSA; 37°C; 10 min; LCMS

cGMP formation in GC‐A‐transfected HEK293 cells (murine GC‐A): significantly higher | Stimulation of GC‐B in transfected HEK293 cells (murine GC‐B): much more pronounced effect | cGMP effect on GC‐B transfected cells in comparison to BNP1‐32 (murine GC‐B): 3 fold
Compound: CC[C@H](C)[C@@H]1NC(=O)[C@H](CCCNC(=N)N)NC(=O)[C@H](CC(=O)O)NC(=O)[C@H]([C@@H](C)CC)NC(=O)[C@H](CCCCN)NC(=O)[C@H](Cc2c[nH]cn2)NC(=O)CNC(=O)[C@H](Cc2ccccc2)NC(=O)[C@@H](NC(=O)[C@H](CO)NC(=O)[C@H](CO)NC(=O)[C@@H](NC(=O)[C@H](Cc2c[nH]cn2)NC(=O)[C@@H](NC(=O)[C@@H](NC(=O)[C@H](CCCCN)NC(=O)[C@H](CO)NC(=O)[C@@H](N)CC(N)=O)C(C)C)[C@@H](C)O)[C@@H](C)CC)CSSC[C@@H](C(=O)N[C@@H](CC(N)=O)C(=O)N[C@@H](C)C(=O)N[C@@H](CC(C)C)C(=O)N[C@@H](CCCCN)C(=O)O)NC(=O)CNC(=O)[C@H](CC(C)C)NC(=O)[C@H](CCCNC(=N)N)NC(=O)[C@H](CO)NC(=O)[C@H](C(C)C)NC(=O)[C@H](CO)NC(=O)CNC1=O [BNP1‐30] (H-NSKVTHISSCFGHKIDRIGSVSRLGCNALK-OH; disulfide 10-26; N-terminus assumed)
Increase in plasma cGMP levels compared to BNP1‐32 treated animals (C57B/L6J mice): more pronounced increase | Cardiac ANP mRNA [1]: more pronounced | Cardiac BNP mRNA levels [1]: significantly reduced | Efficiency in dose‐response curves of double‐transfected HEK293 cells [2]: more efficient | Lowering of SBP ([3]; SHR, osmotic minipump 300 ng kg^‐1 min^‐1 for 3 days, versus saline group): 16% | Reduction of systolic BP (abstract) ([3]; model of severe hypertension, 3‐day infusion): 30 mmHg

cGMP formation in GC‐A‐transfected HEK293 cells (murine GC‐A): stimulated their native receptor GC‐A
Compound: BNP1‐32: murine B‐type natriuretic peptide 1‐32, synthesised by Biosyntan (SQGSTLRVQQRPQNSKVTHISSCFGHKIDRIG; Brain natriuretic peptide 45; UniProt P40753 77-108, looked up, fragment)

Compound: human BNP1‐32: mature human BNP1‐32
Degradation of hBNP1‐32 in human lung homogenate [4]: decreased peak area

Compound: murine ANP: murine atrial natriuretic peptide (SLRRSSCFGGRIDRIGAQSGLGCNSFRY; disulfide 7-23 (inferred); ends not checked; UniProt P05125 123-150, looked up)
cGMP formation in GC‐A‐transfected HEK293 cells (murine GC‐A): stimulated their native receptor GC‐A
